Measurements published in article PMC3880594 (Journal of medicinal chemistry, 2013).

Experiments:
[1] = tested on: MDA-MB-231, a TNBC cell line; conditions: same dose range effective for MCF-7 cells; ref 9a; cited from earlier work
[2] = tested on: MCF-7/ADR cells (adriamycin-resistant MCF-7 clone); test: Growth inhibition of drug-resistant breast cancer cells; assay type: cell-based, human; conditions: concentrations from 1 μM to 10 μM, 48 h
[3] = tested on: Bcl-2, Bax, NF-κB (p65), PARP, caspase-3 in MDA-MB-231 cells; test: Western blot of apoptosis related proteins; assay type: cell-based, human; conditions: 48 h; 10 and 19 at 2.5-10 μM, 1 at 10-30 μM
Method in brief: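 MDA-MB-231 cells exposed to test compound or DMSO for 48 h, then lysed; protein measured by Bradford against BSA. 30 μg per lane resolved by SDS-PAGE and blotted to PVDF, blocked in 5% non-fat milk. Primary antibodies overnight: Bcl-2 1:200, Bax 1:1000, PARP 1:10000, NF-κB 1:2000, caspase-3 1:1000, β-actin 1:20000. Secondary antibody applied, then ECL detection.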

[4] = tested on: MDA-MB-231 cells; test: Colony formation assay; assay type: cell-based, human; conditions: 0.625-10 μM, two weeks
Method in brief: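 MDA-MB-231 cells seeded at 800 cells/well in regular medium; after 24 h, test compound (0.625, 1.25, 2.5, 5 or 10 μM) or DMSO vehicle added. Drug-containing medium renewed every 72 h for two weeks. Wells stained with 0.01% crystal violet for 10 min, PBS-washed and dried, then whole-well density quantified digitally. Triplicate; one-way ANOVA, SD shown.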

[5] = tested on: MDA-MB-231 cells; test: Cell apoptosis assay; assay type: cell-based, human; conditions: MDA-MB-231 cells, 1.0, 5.0, 10 μM, 24 h
[6] = tested on: MCF-7 (ER-positive) breast cancer cells; test: MTT antiproliferation assay, MCF-7; assay type: cell-based, human; conditions: MCF-7 and MDA-MB-231 cells
Method in brief: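 Human breast cancer lines MCF-7 (ER-positive) and MDA-MB-231 (triple-negative) were used, with oridonin tested alongside. MTT antiproliferation read-out: after the MTT step, solution replaced by DMSO, OD at 550 nm after 10 min. Each concentration in quadruplicate wells. IC50 by curve fitting. Mean ± SE of three independent experiments.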

[7] = tested on: HMEC (human normal mammary epithelial cells); test: Growth inhibition of normal human mammary epithelial cells; assay type: cell-based; conditions: 10 μM, 24 h; p < 0.05
[8] = tested on: MDA-MB-231 xenograft tumors; test: MDA-MB-231 xenograft tumor model; assay type: in vivo; conditions: 5 mg/kg i.p., nude mice

Structure (SMILES)	growth of MDA-MB-231 [1]	growth inhibitory activity on MCF-7/ADR cells [2]	Bax protein level [3]	Bcl-2 protein level [3]	NF-κB (p65) protein expression [3]	PARP cleavage (116 kDa to 25 kDa) [3]	caspase-3 activation [3]	inhibition of colony formation [4]	induction of apoptosis [5]	antiproliferative activities (in words) [6]	toxicity to HMEC compared with oridonin [7]	tolerability / body weight [8]
C=C1C(=O)[C@]23[C@H](O)[C@H]1CC[C@H]2[C@@]12CO[C@]3(O)[C@@H](O)[C@@H]1C(C)(C)CC[C@@H]2O [Compound 1, Oridonin, reference compound]	failed to reduce the growth	no growth inhibitory activity	up-regulation	down-regulation	down-regulation	up-regulation of Bax and cleaved PARP	did not activate caspase-3 cleavage					
C=C1C(=O)[C@@]23[C@@H]4OC(C)(C)O[C@]25OC[C@]2(C(=O)C(C=O)=CC(C)(C)[C@H]2[C@@H]5O)[C@@H]3CC[C@@H]14 [Compound 10, (3S,3aR,3a^1R,6aR,7S,7aR,11aS,11bS)-7-hydroxy-5,5,8,8-tetramethyl-15-methylene-11,14-dioxo-2,3,3a,7,7a,8,11,11b-octahydro-1H-6a,11a-(epoxymethano)-3,3a^1-ethanophenanthro[1,10-de][1,3]dioxine-10-carbaldehyde]			up-regulation	down-regulation	significant decrease	triggered PARP cleavage	activated caspase-3 in a dose-dependent manner	inhibit the colony formation	significant effects to induce apoptosis of MDA-MB-231 cells in a dose-dependent manner			
C=C1C(=O)[C@@]23C(=O)[C@@H](O)[C@@H]4C(C)(C)[C@@H]5OC[C@]4(C(=O)/C5=C/OC)[C@@H]2CC[C@@H]1[C@H]3O [Compound 13, (3S,4aR,5S,6aR,9S,11aS,11bS,14R,E)-5,14-dihydroxy-2-(methoxymethylene)-4,4-dimethyl-8-methyleneoctahydro-1H-3,11b-(epoxymethano)-6a,9-methanocyclohepta[a]naphthalene-1,6,7(2H,8H)-trione]										no obvious antiproliferative activities		
C=C1C(=O)[C@@]23C(=O)[C@@H](O)[C@@H]4C(C)(C)[C@@H]5OC[C@]4(C(=O)/C5=C\O)[C@@H]2CC[C@@H]1[C@H]3O [Compound 14, (3S,4aR,5S,6aR,9S,11aS,11bS,14R,Z)-5,14-dihydroxy-2-(hydroxymethylene)-4,4-dimethyl-8-methyleneoctahydro-1H-3,11b-(epoxymethano)-6a,9-methanocyclohepta[a]naphthalene-1,6,7(2H,8H)-trione]										no obvious antiproliferative activities		
C=C1C(=O)[C@@]23[C@@H]4OC(C)(C)O[C@]25OC[C@]2(C=CC(=O)C(C)(C)[C@H]2[C@@H]5O)[C@@H]3CC[C@@H]14 [Compound 19, (3S,3aR,3a^1R,6aR,7S,7aS,11aR,11bS)-7-hydroxy-5,5,8,8-tetramethyl-15-methylene-3,3a,7,7a,8,11b-hexahydro-1H-6a,11a-(epoxymethano)-3,3a^1-ethanophenanthro[1,10-de][1,3]dioxine-9,14(2H)-dione]			up-regulation	down-regulation	significant decrease	triggered PARP cleavage	activated caspase-3 in a dose-dependent manner	significantly blocked the colony formation of MDA-MB-231 cells at a submicromolar concentration	significant effects to induce apoptosis of MDA-MB-231 cells in a dose-dependent manner		lower toxicity at 10 μM than oridonin	no significant loss of body weight
